Tested on: HEK-293T
Assay: Multiplex assay against HEK293T
Type: toxicity, cell-based
Details: human
Summary of the method: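 Live cells were stained at seeding with Hoechst33342, BioTracker Green Microtubule Cytoskeleton Dye, MitoTracker Red and Annexin V Alexa Fluor 680, then imaged on a CQ1 microscope at 37°C and 5% CO2 after compound addition. CellPathfinder machine-learning gating split cells into Hoechst high-intensity objects or normal cells. Normal cells were split into healthy, pyknosed or fragmented nuclei, and pyknosed cells into mitotic or apoptotic. Tubulin, mitochondrial-mass and membrane-permeability phenotypes are per cents of healthy-nucleus cells.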

[1] = 12 h, 1 µM, compound concentration 1 uM, replicate 1
[2] = 12 h, 1 µM, compound concentration 1 uM, replicate 2
[3] = 12 h, 10 µM, compound concentration 10 uM, replicate 1
[4] = 12 h, 10 µM, compound concentration 10 uM, replicate 2
[5] = 24 h, 1 µM, compound concentration 1 uM, replicate 1
[6] = 24 h, 1 µM, compound concentration 1 uM, replicate 2
[7] = 24 h, 10 µM, compound concentration 10 uM, replicate 1
[8] = 24 h, 10 µM, compound concentration 10 uM, replicate 2
[9] = 48 h, 1 µM, compound concentration 1 uM, replicate 1
[10] = 48 h, 1 µM, compound concentration 1 uM, replicate 2
[11] = 48 h, 10 µM, compound concentration 10 uM, replicate 1
[12] = 48 h, 10 µM, compound concentration 10 uM, replicate 2

Cc1onc(-c2ccccc2Cl)c1C(=O)N(C)c1ccc(Cl)cc1
Population Apoptotic (%) [1]: 35% | Population Fragmented Nuclei (%) [1]: 8% | Population Healthy Nuclei (%) [1]: 79% | Population Hoechst High Intensity Objects (%) [1]: 9% | Population Membrane Permeable-Phenotype (%) [1]: 0% | Population Mitochondria Different-Phenotype (%) [1]: 41% | Population Mitotic Cells (%) [1]: 64% | Population Normal (%) [1]: 90% | Population Pyknosed Nuclei (%) [1]: 12% | Population Tubulin-Different-Phenotype (%) [1]: 25% | Total Cell Count [1]: 375 | Population Apoptotic (%) [2]: 37% | Population Fragmented Nuclei (%) [2]: 3% | Population Healthy Nuclei (%) [2]: 84% | Population Hoechst High Intensity Objects (%) [2]: 6% | Population Mitochondria Different-Phenotype (%) [2]: 59% | Population Mitotic Cells (%) [2]: 62% | Population Normal (%) [2]: 93% | Total Cell Count [2]: 320 | Population Apoptotic (%) [3]: 38% | Population Fragmented Nuclei (%) [3]: 7% | Population Healthy Nuclei (%) [3]: 79% | Population Hoechst High Intensity Objects (%) [3]: 12% | Population Membrane Permeable-Phenotype (%) [3]: 0% | Population Mitochondria Different-Phenotype (%) [3]: 49% | Population Mitotic Cells (%) [3]: 61% | Population Normal (%) [3]: 87% | Population Pyknosed Nuclei (%) [3]: 13% | Population Tubulin-Different-Phenotype (%) [3]: 43% | Total Cell Count [3]: 357 | Population Apoptotic (%) [4]: 45% | Population Fragmented Nuclei (%) [4]: 4% | Population Healthy Nuclei (%) [4]: 80% | Population Hoechst High Intensity Objects (%) [4]: 6% | Population Mitochondria Different-Phenotype (%) [4]: 65% | Population Mitotic Cells (%) [4]: 54% | Population Normal (%) [4]: 93% | Population Pyknosed Nuclei (%) [4]: 14% | Population Tubulin-Different-Phenotype (%) [4]: 35% | Total Cell Count [4]: 330 | Population Apoptotic (%) [5]: 23% | Population Fragmented Nuclei (%) [5]: 9% | Population Healthy Nuclei (%) [5]: 81% | Population Hoechst High Intensity Objects (%) [5]: 5% | Population Membrane Permeable-Phenotype (%) [5]: 1% | Population Mitochondria Different-Phenotype (%) [5]: 21% | Population Mitotic Cells (%) [5]: 76% | Population Normal (%) [5]: 94% | Population Pyknosed Nuclei (%) [5]: 9% | Population Tubulin-Different-Phenotype (%) [5]: 14% | Total Cell Count [5]: 523 | Population Apoptotic (%) [6]: 42% | Population Fragmented Nuclei (%) [6]: 5% | Population Hoechst High Intensity Objects (%) [6]: 3% | Population Mitochondria Different-Phenotype (%) [6]: 44% | Population Mitotic Cells (%) [6]: 57% | Population Normal (%) [6]: 96% | Population Pyknosed Nuclei (%) [6]: 12% | Population Tubulin-Different-Phenotype (%) [6]: 18% | Total Cell Count [6]: 383 | Population Apoptotic (%) [7]: 45% | Population Fragmented Nuclei (%) [7]: 8% | Population Healthy Nuclei (%) [7]: 79% | Population Hoechst High Intensity Objects (%) [7]: 5% | Population Membrane Permeable-Phenotype (%) [7]: 1% | Population Mitochondria Different-Phenotype (%) [7]: 32% | Population Mitotic Cells (%) [7]: 54% | Population Normal (%) [7]: 94% | Population Pyknosed Nuclei (%) [7]: 12% | Population Tubulin-Different-Phenotype (%) [7]: 20% | Total Cell Count [7]: 478 | Population Apoptotic (%) [8]: 29% | Population Fragmented Nuclei (%) [8]: 7% | Population Healthy Nuclei (%) [8]: 82% | Population Hoechst High Intensity Objects (%) [8]: 3% | Population Membrane Permeable-Phenotype (%) [8]: 0% | Population Mitochondria Different-Phenotype (%) [8]: 47% | Population Mitotic Cells (%) [8]: 70% | Population Normal (%) [8]: 96% | Population Pyknosed Nuclei (%) [8]: 9% | Total Cell Count [8]: 413 | Population Apoptotic (%) [9]: 21% | Population Fragmented Nuclei (%) [9]: 14% | Population Healthy Nuclei (%) [9]: 79% | Population Hoechst High Intensity Objects (%) [9]: 2% | Population Membrane Permeable-Phenotype (%) [9]: 0% | Population Mitochondria Different-Phenotype (%) [9]: 11% | Population Mitotic Cells (%) [9]: 78% | Population Normal (%) [9]: 97% | Population Pyknosed Nuclei (%) [9]: 6% | Population Tubulin-Different-Phenotype (%) [9]: 9% | Total Cell Count [9]: 932 | Population Apoptotic (%) [10]: 31% | Population Fragmented Nuclei (%) [10]: 11% | Population Healthy Nuclei (%) [10]: 82% | Population Membrane Permeable-Phenotype (%) [10]: 1% | Population Mitochondria Different-Phenotype (%) [10]: 23% | Population Mitotic Cells (%) [10]: 68% | Population Pyknosed Nuclei (%) [10]: 5% | Population Tubulin-Different-Phenotype (%) [10]: 12% | Total Cell Count [10]: 620 | Population Apoptotic (%) [11]: 33% | Population Fragmented Nuclei (%) [11]: 14% | Population Healthy Nuclei (%) [11]: 76% | Population Hoechst High Intensity Objects (%) [11]: 3% | Population Membrane Permeable-Phenotype (%) [11]: 1% | Population Mitochondria Different-Phenotype (%) [11]: 16% | Population Mitotic Cells (%) [11]: 66% | Population Normal (%) [11]: 96% | Population Pyknosed Nuclei (%) [11]: 8% | Population Tubulin-Different-Phenotype (%) [11]: 15% | Total Cell Count [11]: 755 | Population Apoptotic (%) [12]: 20% | Population Fragmented Nuclei (%) [12]: 12% | Population Healthy Nuclei (%) [12]: 81% | Population Membrane Permeable-Phenotype (%) [12]: 0% | Population Mitochondria Different-Phenotype (%) [12]: 25% | Population Mitotic Cells (%) [12]: 79% | Population Pyknosed Nuclei (%) [12]: 6% | Population Tubulin-Different-Phenotype (%) [12]: 16% | Total Cell Count [12]: 652
